NPY1 pot ag – potentiators or agonists of human neuropeptide Y receptor Y1. P25929. NPY-Y1 expressing cells, potentiator/agonist activation. activation, % at 3.6 µM. actives 0.37% (n = 220,000). AID 1304; in the data active means activation above about 33%, passing the limit was not always enough;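 further: cells stimulated with NPY at EC10 then isoproterenol at EC100; 0% = low agonist plus stimulus and 100% = saturating agonist plus stimulus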
S1P4 ag – agonists of human S1P4 receptor; O95977; S1P4-expressing cell line, agonist reporter assay; activation, % at 4.98 µM; actives 0.35% (n = 220,000); in the data active means activation above about 11%;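 further: 0% = DMSO vehicle and 100% = reference agonist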
NPY-Y1 antag – antagonists of human neuropeptide Y receptor Y1 | actives 1% (n = 200,000) | HEK293-CNG Y1 cells, membrane potential fluorescence; NPY at EC95, then isoproterenol | P25929 | inhibition, % at 3.6 µM;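 active means inhibition above the campaign mean inhibition of all tested compounds plus 3 SD, cut at about 20% in these data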;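 further: 0% = DMSO wells given NPY plus isoproterenol and 100% = isoproterenol alone without NPY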
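Material: HEK293 cells co-expressing NPY Y1 receptor and cyclic-nucleotide gated channel. Timing: compound incubation 1 h at room temperature, readout 45 min post-stimulation. Signal: fluorescence, membrane potential probe.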
NPY-Y2 antag – antagonists of human neuropeptide Y receptor Y2 | P49146 | NPY-Y2 expressing cells, antagonist mode | inhibition, % at 2.7 µM | actives 0.99% (n = 140,000) | AID 793;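 further: 0% = vehicle with agonist challenge and 100% = reference antagonist with challenge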
Target sequence (P49146 whole entry, looked up): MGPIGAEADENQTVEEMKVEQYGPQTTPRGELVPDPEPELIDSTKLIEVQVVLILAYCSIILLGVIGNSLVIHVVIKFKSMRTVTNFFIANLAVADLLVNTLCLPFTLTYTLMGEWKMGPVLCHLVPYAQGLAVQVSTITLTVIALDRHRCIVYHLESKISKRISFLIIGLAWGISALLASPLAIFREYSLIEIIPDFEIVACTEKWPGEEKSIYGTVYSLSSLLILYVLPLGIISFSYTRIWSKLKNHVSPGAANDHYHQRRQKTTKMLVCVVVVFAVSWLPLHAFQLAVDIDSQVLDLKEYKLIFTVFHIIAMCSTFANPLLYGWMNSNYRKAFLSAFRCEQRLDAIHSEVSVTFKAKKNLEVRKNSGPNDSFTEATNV
NPY-Y2 PAM-ag – potentiates or activates human NPY-Y2 receptor; cells expressing NPY-Y2, potentiator/agonist read-out; AID 1359; actives 0.45% (n = 220,000); activation, % at 3.6 µM; in the data active means activation above about 27%;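 further: cells stimulated with NPY near EC25 plus isoproterenol at EC100; 0% = vehicle plus submaximal agonist and 100% = vehicle plus saturating agonist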
S1P4 antag – antagonists of human S1P4 receptor; O95977; S1P4-expressing cells, antagonist mode, reporter read-out; inhibition, % at 4.98 µM; actives 0.26% (n = 220,000); AID 1510; in the data active means inhibition above about 29%;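 further: 0% = wells stimulated with agonist and 100% = vehicle wells without agonist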
NPY1 antag conf – human NPY-Y1 antagonism, confirmation | shares compounds with NPY-Y1 antag | HEK293-CNG NPY-Y1, membrane potential fluorescence, cAMP; NPY challenge against isoproterenol-raised cAMP | inhibition, % at 3.6 µM | actives 21% (n = 1,200) | AID 1254; in the data active means inhibition above about 20%;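 further: 0% = vehicle with agonist plus stimulus and 100% = stimulus alone without agonist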
NPY-Y2 antag ct – human NPY-Y2 antagonism in NPY-Y1 counter-screen; shares compounds with NPY-Y1 antag; HEK293 NPY-Y2 CNG membrane potential fluorescence; cells given NPY, then isoproterenol; inhibition, % at 3.6 µM; actives 28% (n = 1,200);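 further: 0% = DMSO with agonist challenge and 100% = reference antagonist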
An asterisk follows results filed as active; . = not tested or not shown. The list is not random: actives were taken first. Their share in the collection is about 2.4%. Unless noted, no stated cut-off is given here; in the data, active means inhibition above about 17%; inactive means the rest.

SMILES | NPY1 pot ag | S1P4 ag | NPY-Y1 antag | NPY-Y2 antag | NPY-Y2 PAM-ag | S1P4 antag | NPY1 antag conf | NPY-Y2 antag ct
CC1(C)C(c2cccs2)=NC(c2ccccc2)N1O (configuration not stated) | -1 | 0 | 5 | -1 | -11 | 7 | . | .
CCc1ccccc1NC(=O)/C(=C/c1ccco1)c1ccccc1 | 6 | 0 | 22* | 2 | 0 | 19 | 3 | 3
NNC(=O)CCN1CCCCC1 | -10 | 1 | -4 | . | 7 | 3 | . | .
c1coc(CNc2nc3ccccc3n2CCN2CCOCC2)c1 | 7 | -5 | 3 | 2 | 8 | -15 | . | .
CCN(CC)S(=O)(=O)c1ccc(C(=O)NNC(=O)c2cccs2)cc1 | 13 | 5 | -3 | -1 | 1 | -9 | . | .
C=CCOC(=O)/C(=C\c1ccc(OC)cc1)NC(=O)c1ccco1 | -1 | 2 | 89* | 3 | -10 | -3 | -2 | 4
CN(C)c1ccc(C2CC(=O)OC3=C2C(=O)CC(C)(C)C3)cc1 (configuration not stated) | 22 | 1 | 3 | . | 5 | -12 | . | .
CCOC(=O)c1cc2c(ccn2-c2ccc(F)cc2)n1CC(=O)NC(C)(C)C | -9 | 3 | -1 | . | -1 | -6 | . | .
Cc1ccc(C2C3=C(CC(C)(C)CC3=O)NC3=C2C(=O)c2ccccc23)cc1 (configuration not stated) | -16 | 1 | 22* | 7 | -7 | -17 | 14 | 18*
O=C1OCCC1Sc1nc2ccccc2s1 (configuration not stated) | -28 | -1 | 16 | 8 | -12 | 0 | . | .
Cc1ccc(OCCSc2nnc(-c3ccncc3)n2C)cc1 | -10 | -3 | 0 | 2 | 9 | 0 | . | .
OC1(c2ccc(Cl)cc2)CN(c2ccccc2)C2=[N+]1CCS2 (configuration not stated) | -11 | 1 | 14 | . | -4 | -12 | . | .
COc1ccc(N(C)S(=O)(=O)c2cccc(C(=O)NC3CCC(C)CC3)c2)cc1 (configuration not stated) | -3 | -2 | 46* | . | -6 | 8 | 27* | 15
Fc1ccc(Nc2c3c(nc4ccccc24)CCC3)cc1 | -26 | 2 | 23* | . | -26 | 7 | 18 | 14
CCOC(=O)C1(CC2CCCCO2)CCN(Cc2cc(F)ccc2-n2cccn2)CC1 (configuration not stated) | -2 | 0 | 25* | . | -16 | 10 | 18 | 7
COc1ccc(-c2csc(N(CCc3ccccc3)C(=O)COc3ccccc3)n2)cc1 | -1 | 0 | 32* | 1 | -14 | -20 | 11 | 16
OCC1(CCCc2ccccc2)CCN(C2CCSCC2)CC1 | -14 | -2 | 25* | . | -28 | 2 | 10 | 12
Cc1cccc(NC(=O)c2cc(Cl)nc3ccccc23)c1 | -107 | 2 | 24* | 16 | -58 | -9 | 8 | 12
CCC1(C(=O)c2ccccc2)C(c2ccc([N+](=O)[O-])cc2)C1(C(=O)OC)C(=O)OC (configuration not stated) | -34 | 0 | 22* | 9 | -8 | -11 | 7 | 4
COc1cccc(NC(=O)C(=O)NCCc2ccc(F)cc2)c1 | -13 | 0 | . | . | -6 | 1 | . | .
O=[N+]([O-])/C(=C\Nc1ccccc1)S(=O)(=O)c1ccccc1 | -1 | 2 | 7 | -1 | 10 | 18 | . | .
CC1=C(C(=O)OCc2ccccc2)C(c2ccc3ccccc3c2)NC(=O)N1CCCCCC(=O)O (configuration not stated) | -29 | 1 | 5 | 0 | 0 | -10 | . | .
CCOc1ccccc1-c1nn2c(Cc3ccccc3)nnc2s1 | -74 | 0 | 52* | 10 | -19 | -14 | 32* | 59*
